Test results from ChEMBL document CHEMBL1629621, “Evaluation of strategies for improving proteolytic resistance of antimicrobial peptides by using variants of EFK17, an internal segment of LL-37” (Antimicrob Agents Chemother, 2009).
≈ marks a conversion by molar mass, not a printed value. Calls of active or inactive are those of the source. No cut-off for these calls is given here. Where a SMILES comes first, the peptide text is derived from it.

Tests used:
Pseudomonas aeruginosa [1] = experiment: Antimicrobial activity against Pseudomonas aeruginosa ATCC 27853 after 21 hrs by broth microdilution method; format: functional; details: ATCC 27853, 21 h
Method in brief: (§1)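 Microtiter broth dilution at 37°C for 21 h in DEAE-refined LB medium prepared in 10 mM Tris, pH 7.4. Bacteria were grown overnight in 3% trypticase soy broth, rinsed in Tris and used at about 10^6 CFU/ml. Final peptide was 0.6–80 µM in twofold steps. Growth was read visually as pellet and at OD540. MIC is >95% inhibition with no visible pellet. Two separate experiments.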

[2] = Stability of the compound at 136 uM after 4 hrs in presence of aureolysin; format: ADME
Method in brief: (§2)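 Peptide at 136 µM was incubated with protease (peptide:enzyme 300:1) for 4 h at 37°C in 10 mM Tris, pH 7.4. The reaction was stopped by boiling in Laemmli buffer, then run on Tris-Tricine 16.5% SDS-PAGE and Coomassie stained. Band densitometry gave the undegraded fraction, normalized to peptide incubated without enzyme. Two separate experiments.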

Staphylococcus aureus [3] = experiment: Antimicrobial activity against Staphylococcus aureus FDA 486 after 21 hrs by broth microdilution method; format: functional; details: FDA 486, 21 h; method in brief: as §1
[4] = Toxicity in human erythrocytes at 60 uM by hemolysis assay in presence of serum; format: cell-based; details: erythrocyte
Staphylococcus aureus [5] = experiment: Antimicrobial activity against Staphylococcus aureus 2844 after 21 hrs by broth microdilution method; format: functional; details: Staphylococcus aureus, 2844, 21 h; method in brief: as §1
Pseudomonas aeruginosa [6] = experiment: Antimicrobial activity against Pseudomonas aeruginosa 15159 after 21 hrs by broth microdilution method; format: functional; details: Pseudomonas aeruginosa, 15159, 21 h; method in brief: as §1
Lipid bilayer [7] = experiment: Binding affinity to DOPC-cholesterol liposome at 10 to 1000 uM after 45 mins by ellipsometry in presence of NaCl
Method in brief: (§3)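 Ellipsometry on DOPC-cholesterol bilayers deposited from DDM micelles onto silica. Peptide was added cumulatively in 10 mM Tris, pH 7.4, with 5 mM glucose at 37°C; […] adds 150 mM NaCl. Each step was followed 45 min to saturation. Adsorbed amount was calculated from refractive index and thickness, with dn/dc 0.154 cm3/g. Duplicates.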

Lipid bilayer [8] = experiment: Induction of DOPC-cholesterol liposome leakage in cell-free system at 0.1 to 1 uM after 45 mins; format: functional
Method in brief: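 Carboxyfluorescein-loaded (100 mM, self-quenching) DOPC-cholesterol 3:2 unilamellar liposomes, about 110 nm, at 10 µM lipid in Tris buffer at 37°C with stirring. Peptide was added at a single concentration per experiment, between 0.01 and 1 µM. After a 10 min baseline, fluorescence increase was followed for 45 min and the limiting leakage level taken.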

[9] = Stability of the compound at 136 uM after 4 hrs in presence of human neutrophil elastase; format: ADME; method in brief: as §2
Lipid bilayer [10] = experiment: Binding affinity to DOPC-cholesterol liposome at 10 to 1000 uM after 45 mins by ellipsometry; method in brief: as §3
[11] = Stability of the compound at 136 uM after 4 hrs in presence of […] V8 protease; format: ADME; method in brief: as §2
Staphylococcus aureus [12] = experiment: Antimicrobial activity against Staphylococcus aureus 29213 after 21 hrs by broth microdilution method; format: functional; details: Staphylococcus aureus, 29213, 21 h; method in brief: as §1
[13] = Stability of the compound at 136 uM after 4 hrs in presence of Pseudomonas aeruginosa elastase; format: ADME; method in brief: as §2
[14] = Toxicity in human erythrocytes at 6 to 60 uM by hemolysis assay; format: cell-based; details: erythrocyte
Method in brief: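 EDTA-treated human erythrocytes were washed and used as a 5% suspension in PBS, pH 7.4. Cells were rotated end-over-end with peptide for 1 h at 37°C, then centrifuged. Hemoglobin was read at 540 nm relative to 2% Triton X-100, with spontaneous leakage as background. Triplicate.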

HaCaT [15] = experiment: Cytotoxicity against human HaCaT assessed as LDH release at 6 to 60 uM; format: cell-based
Method in brief: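 HaCaT keratinocytes were seeded at 3,000 cells/well and grown to confluence in serum-free keratinocyte medium with BPE-rEGF. They were exposed overnight to 6 or 60 µM peptide in that medium. LDH release was measured against a 1% Triton X-100 control, with spontaneous release as background. Triplicate.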

HaCaT [16] = experiment: Cytotoxicity against human HaCaT assessed at 6 to 60 uM by MTT assay; format: cell-based
Method in brief: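 HaCaT keratinocytes were seeded at 3,000 cells/well, grown to confluence in SFM-BPE-rEGF, and given 6 or 60 µM peptide overnight. MTT was then added for 1 h at 37°C and formazan dissolved in DMSO. Absorbance was read at 550 nm relative to untreated cells, with the 1% Triton X-100 signal as background. Triplicate.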

MIC (Pseudomonas aeruginosa [1]) [µM] | Stability [2] | MIC (Staphylococcus aureus [3]) [µM] | MIC (Staphylococcus aureus [5]) [µM] | MIC (Pseudomonas aeruginosa [6]) [µM] | Activity (Lipid bilayer [7]) | Stability [9] | Activity (Lipid bilayer [10]) | Stability [11] | MIC (Staphylococcus aureus [12]) [µM] | Stability [13] | Compound | Activity [4] | Activity (Lipid bilayer [8]) | Activity [14] | Activity (HaCaT [15]) | Activity (HaCaT [16])
80 (≈ 174 µg/mL) | Unstable | 40 (≈ 87 µg/mL) | 20 (≈ 43.5 µg/mL) | 80 (≈ 174 µg/mL) | inactive | Unstable | Active | Stable | 80 (≈ 174 µg/mL) | Unstable | CC[C@H](C)[C@H](NC(=O)[C@H](CCCNC(=N)N)NC(=O)[C@H](CCC(N)=O)NC(=O)[C@@H](NC(=O)[C@@H](NC(=O)[C@H](CCCNC(=N)N)NC(=O)[C@H](CCCCN)NC(=O)[C@H](Cc1ccccc1)NC(=O)[C@@H](N)CCC(=O)O)[C@@H](C)CC)C(C)C)C(=O)N[C@@H](CCCCN)C(=O)N[C@@H](CC(=O)O)C(=O)N[C@@H](Cc1ccccc1)C(=O)N[C@@H](CC(C)C)C(=O)N[C@@H](CCCNC(=N)N)C(=O)N[C@@H](CC(N)=O)C(=O)N[C@@H](CC(C)C)C(=O)N[C@H](C(=O)O)C(C)C | Non-toxic | Active |  |  | 
10 (≈ 24 µg/mL) | Stable | 5 (≈ 12 µg/mL) | 5 (≈ 12 µg/mL) | 20 (≈ 48 µg/mL) | inactive | Stable | Active | Stable | 10 (≈ 24 µg/mL) | Unstable | CC(C)C[C@H](NC(=O)[C@H](Cc1c[nH]c2ccccc12)NC(=O)[C@H](CC(=O)O)NC(=O)[C@H](CCCCN)NC(=O)[C@H](Cc1c[nH]c2ccccc12)NC(=O)[C@H](CCCNC(=N)N)NC(=O)[C@H](CCC(N)=O)NC(=O)[C@@H](NC(=O)[C@H](Cc1c[nH]c2ccccc12)NC(=O)[C@H](CCCNC(=N)N)NC(=O)[C@H](CCCCN)NC(=O)[C@H](Cc1c[nH]c2ccccc12)NC(=O)[C@@H](N)CCC(=O)O)C(C)C)C(=O)N[C@@H](CCCNC(=N)N)C(=O)N[C@@H](CC(N)=O)C(=O)N[C@@H](CC(C)C)C(=O)N[C@H](C(=O)O)C(C)C (H-EWKRWVQRWKDWLRNLV-OH) |  | Active | Toxic | Toxic | Toxic
